Experimental findings from ChEMBL document CHEMBL2412978, “Effect of ring-constrained phenylpropyloxyethylamines on sigma receptors” (Bioorg Med Chem, 2013) are described below.

The source made the active and inactive calls. No cut-off for these calls is given here.

The species entered for one test is Rattus norvegicus. The test is described as follows: Selectivity ratio of Ki for sigma 2 receptor in rat brain homogenates to Ki for sigma 1 receptor in rat brain homogenates. The format is tissue-based.
A short description of test [1]: Displacement of [3H]di-o-tolylguanidine from sigma 2 receptor in rat brain homogenates after 120 mins by liquid scintillation counting. Format: tissue-based. A general note: Displacement assays read how much labelled ligand stays bound in the presence of the test substance.
The target in test [2] is Kappa-type opioid receptor (Homo sapiens, UniProt P41145). The test is described as follows: Displacement of [3H]U69,593 from human kappa opioid receptor expressed in CHO cells after 120 mins by liquid scintillation counting. Format: cell-based. The method in brief:
(§1)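 Membranes from CHO cells stably expressing human μ, δ or κ opioid receptor. Radioligands: μ 1.3 nM [3H]DAMGO, δ 1.2 nM [3H]DPDPE, κ 1.7 nM [3H]U69,593; nonspecific with 1 μM of the matching unlabelled ligand.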

In another test the target is Mu-type opioid receptor (Homo sapiens, UniProt P35372). The test is described as follows: Displacement of [3H]DAMGO from human mu opioid receptor expressed in CHO cells after 120 mins by liquid scintillation counting. The format is cell-based. Put shortly: as §1
Chain of Mu-type opioid receptor (P35372 whole entry): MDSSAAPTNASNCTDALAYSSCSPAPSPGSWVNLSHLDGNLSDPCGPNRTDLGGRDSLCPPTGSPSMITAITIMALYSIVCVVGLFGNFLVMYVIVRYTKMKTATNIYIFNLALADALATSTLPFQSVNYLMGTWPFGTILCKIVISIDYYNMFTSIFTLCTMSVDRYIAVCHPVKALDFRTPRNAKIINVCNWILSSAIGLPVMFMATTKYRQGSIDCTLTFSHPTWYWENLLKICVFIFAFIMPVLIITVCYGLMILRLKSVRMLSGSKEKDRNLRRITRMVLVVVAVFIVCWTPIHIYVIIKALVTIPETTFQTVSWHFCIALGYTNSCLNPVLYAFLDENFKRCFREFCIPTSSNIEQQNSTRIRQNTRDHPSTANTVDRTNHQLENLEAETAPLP
The subject of test [3] is Mus musculus. The test is described as follows: Anticonvulsant activity in ip dosed Swiss Webster mouse assessed as reversal of cocaine-induced loss of righting reflexes administered 15 mins before cocaine challenge measured after 30 mins. The format is functional, organism-based. Put shortly:
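Male Swiss Webster mice, n = 10 per group, given test compound ip (0–30 mg/kg range across doses including vehicle 0) 15 min before convulsive cocaine 70 mg/kg ip. Animals watched 30 min after cocaine for occurrence of convulsions; groups compared by Fisher's exact test.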

Test [4] concerns Mus musculus. The test is described as follows: Anticonvulsant activity in Swiss Webster mouse assessed as reversal of cocaine-induced loss of righting reflexes at 30 mg/kg, ip administered 15 mins before cocaine challenge measured after 30 mins. The format is functional, organism-based. More on the design: dose 30 mg/kg. Put shortly: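 Male Swiss Webster mice, n = 10/group, given test compound ip (0, 1, 10 or 30 mg/kg) 15 min before a convulsive dose of cocaine (70 mg/kg ip). Animals observed for convulsions for 30 min after cocaine injection. Groups compared by Fisher's exact test.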

Chain of Kappa-type opioid receptor (P41145 whole entry): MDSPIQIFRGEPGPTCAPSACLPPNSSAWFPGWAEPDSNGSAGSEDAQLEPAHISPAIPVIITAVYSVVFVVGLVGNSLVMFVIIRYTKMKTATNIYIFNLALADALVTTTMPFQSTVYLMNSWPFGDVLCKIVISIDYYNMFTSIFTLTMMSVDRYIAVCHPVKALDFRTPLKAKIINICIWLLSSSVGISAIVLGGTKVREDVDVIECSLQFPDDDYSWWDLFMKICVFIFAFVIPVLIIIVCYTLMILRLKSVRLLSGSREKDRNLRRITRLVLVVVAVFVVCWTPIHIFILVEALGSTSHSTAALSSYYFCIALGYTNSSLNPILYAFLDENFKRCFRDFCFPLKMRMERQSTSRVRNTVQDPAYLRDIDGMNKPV

One may read the Ki as a dissociation constant, usually derived from enzyme kinetics or from competition with a known ligand. A higher Ki goes with a looser hold on the target. On to `CN(C)[C@H]1CCCC[C@@H]1OCCCc1ccccc1` (relative stereo), for which the Ratio Ki in the test listed under Rattus norvegicus worked out at 65. The compound also displayed a Ki in test [1] of 3800 nM.
As to `CN(CCc1ccccc1)[C@H]1CCCC[C@@H]1OCCCc1ccccc1` (relative stereo), the Ratio Ki in the test filed under Rattus norvegicus came to 7. Moreover, the inhibition constant Ki was 570 nM in test [1] and 21000 nM in test [2].
As to `CN(CCCc1ccccc1)[C@H]1CCCC[C@@H]1OCCCc1ccccc1` (racemic), the Ki in test [1] was above 10000 nM.
On to `CN(CCCc1ccccc1)[C@H]1CCCC[C@@H]1O` (relative stereo), for which the Ratio Ki in the test listed under Rattus norvegicus worked out at 0.4. The Ki was 6.7 nM in test [1] and above 10000 nM on Mu-type opioid receptor. Besides, in the test with Mus musculus [3], the Activity entry was “Dose-dependent effect”.
`CN(CCc1ccccc1)[C@H]1CCCC[C@@H]1O` (relative stereo): the outcome in the test with Mus musculus [4] was Active. In addition, the Ratio Ki in the test listed under Rattus norvegicus turned out to be 2. Besides, the affinity in test [1] corresponds to a Ki of 220 nM.
Consider `CN(C)[C@H]1CCCC[C@@H]1OC/C=C/c1ccccc1` (relative stereo), for which the Ratio Ki in the test listed under Rattus norvegicus was found to be 240. This compound showed a Ki in test [1] of 1100 nM.
For `c1ccc(CCN2CCCCC2)cc1` [1-PHENETHYLPIPERIDINE], in that order: 5 and 140 nM.
